Results: ChEMBL document CHEMBL1140884, “Oligodeoxyribonucleotide-based antagonists for Toll-like receptors 7 and 9” (2009)
Calls of active or inactive are those of the source. The rule behind the calls is not given here.

Columns and labels:
Type in all cases: functional, cell-based
[1] = molecular target: T1, Toll-like receptor 9 (Mus musculus) (UniProt Q9EQU3); test: Agonist activity at mouse TLR9 expressed in HEK293 cells assessed as activation of NF-kappaB at 10 ug/mL by SEAP reporter gene assay
T1 sequence (whole entry): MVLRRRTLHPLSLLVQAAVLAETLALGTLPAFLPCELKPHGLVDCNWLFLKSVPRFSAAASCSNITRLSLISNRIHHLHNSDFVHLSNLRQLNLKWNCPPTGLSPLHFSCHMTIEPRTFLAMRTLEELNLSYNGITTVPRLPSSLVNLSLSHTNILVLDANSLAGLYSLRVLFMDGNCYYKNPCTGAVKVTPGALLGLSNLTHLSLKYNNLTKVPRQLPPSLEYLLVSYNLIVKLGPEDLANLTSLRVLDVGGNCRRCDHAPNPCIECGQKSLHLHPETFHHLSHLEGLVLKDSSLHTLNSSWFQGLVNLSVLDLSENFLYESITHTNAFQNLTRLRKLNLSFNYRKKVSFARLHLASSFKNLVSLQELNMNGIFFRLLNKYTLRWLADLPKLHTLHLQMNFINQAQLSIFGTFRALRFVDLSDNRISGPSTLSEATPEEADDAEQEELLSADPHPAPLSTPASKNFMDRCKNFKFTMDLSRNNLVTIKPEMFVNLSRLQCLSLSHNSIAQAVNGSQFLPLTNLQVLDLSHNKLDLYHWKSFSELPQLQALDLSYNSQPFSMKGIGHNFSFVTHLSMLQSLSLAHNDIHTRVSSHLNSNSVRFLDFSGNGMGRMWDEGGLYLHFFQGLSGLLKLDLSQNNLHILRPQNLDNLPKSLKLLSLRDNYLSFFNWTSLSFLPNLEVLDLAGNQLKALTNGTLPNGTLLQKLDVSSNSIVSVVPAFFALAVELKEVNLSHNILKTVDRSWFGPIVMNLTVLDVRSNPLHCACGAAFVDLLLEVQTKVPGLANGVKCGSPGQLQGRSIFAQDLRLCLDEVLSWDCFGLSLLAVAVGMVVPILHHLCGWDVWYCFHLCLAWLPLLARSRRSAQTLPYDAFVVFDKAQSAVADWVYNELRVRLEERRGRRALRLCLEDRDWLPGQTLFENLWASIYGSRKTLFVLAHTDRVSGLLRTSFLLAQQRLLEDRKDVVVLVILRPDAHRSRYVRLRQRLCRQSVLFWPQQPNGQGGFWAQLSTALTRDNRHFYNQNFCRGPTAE
Outline: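 HEK293 cells stably expressing mouse TLR9 were transiently transfected with a SEAP reporter for 6 h. Compounds were added at 10 µg/mL for 18 h. SEAP was read with Quanti-Blue substrate and expressed as fold change in NF-κB activity.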

[2] = molecular target: T1, Toll-like receptor 9 (Mus musculus); test: Agonist activity at TLR9 in mouse J774 cells assessed as of NF-kappaB activation
Outline: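 Murine J774 macrophages grown in DMEM with 10% FBS and plated at 5×10^6 cells/well. Nuclear extracts taken 1 h after agonist addition. NF-κB detected by EMSA on native polyacrylamide gels with autoradiography.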

[3] = molecular target: T1, Toll-like receptor 9 (Mus musculus); test: Antagonist activity at TLR9 in mouse J774 cells assessed as inhibition of 5'-TCTGACRTTCT-X-TCTTRCAGTCT-3'-induced NF-kappaB activation pretreated for 1 hr
Outline: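 J774 cells at 5×10^6 cells/well were preincubated with antagonist for 1 h. Agonist was then added: TLR9 agonist 1 µg/mL, an RNA-based TLR7/8 agonist, or LPS 100 ng/mL. Antagonist was used at 5–40 µg/mL or at the indicated agonist ratios. Nuclear extracts were taken 1 h after agonist and analysed by EMSA.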

[4] = molecular target: T1, Toll-like receptor 9 (Mus musculus); test: Antagonist activity at mouse TLR9 expressed in HEK293 cells assessed as inhibition of 5'-CTATCTGACGTTCTCTGT-3'-induced NF-kappaB activation by SEAP reporter gene assay
Outline: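 Mouse TLR9-HEK293 cells were transfected with a SEAP reporter for 6 h. They were then stimulated for 18 h with agonist (0.25 or 0.5 µg/mL) plus increasing antagonist concentrations or set agonist:antagonist ratios. Quanti-Blue read-out, reported as % NF-κB activity with agonist alone as 100%.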

SMILES	Activity [1]	Activity [2]	Activity [3]	Activity [4]
CO[C@@H]1[C@H](OP(=O)(S)OC[C@H]2O[C@@H](n3ccc(N)nc3=O)C[C@@H]2OP(=O)(S)OC[C@H]2O[C@@H](n3ccc(N)nc3=O)C[C@@H]2OP(=O)(S)OC[C@H]2O[C@@H](n3cc(C)c(=O)[nH]c3=O)C[C@@H]2OP(=O)(S)OC[C@H]2O[C@@H](n3cc(C)c(=O)[nH]c3=O)C[C@@H]2OP(=O)(S)OC[C@H]2O[C@@H](n3ccc(N)nc3=O)C[C@@H]2OP(=O)(S)OC[C@H]2O[C@@H](n3cc(C)c(=O)[nH]c3=O)C[C@@H]2OP(=O)(S)OC[C@H]2O[C@@H](n3ccc(N)nc3=O)C[C@@H]2OP(=O)(S)OC[C@H]2O[C@@H](n3cc(C)c(=O)[nH]c3=O)C[C@@H]2OP(=O)(S)OC[C@H]2O[C@@H](n3cnc4c(=O)[nH]c(N)nc43)C[C@@H]2OP(=O)(S)OC[C@H]2O[C@@H](n3cc(C)c(=O)[nH]c3=O)C[C@@H]2O)[C@@H](COP(=O)(S)O[C@H]2[C@@H](OC)[C@H](n3cnc4c(=O)[nH]c(N)nc43)O[C@@H]2COP(=O)(S)O[C@H]2C[C@H](n3cc(C)c(=O)[nH]c3=O)O[C@@H]2COP(=O)(S)O[C@H]2C[C@H](n3ccc(N)nc3=O)O[C@@H]2COP(=O)(S)O[C@H]2C[C@H](n3cc(C)c(=O)[nH]c3=O)O[C@@H]2COP(=O)(S)O[C@H]2C[C@H](n3cnc4c(N)ncnc43)O[C@@H]2COP(=O)(S)O[C@H]2C[C@H](n3cc(C)c(=O)[nH]c3=O)O[C@@H]2COP(=O)(S)O[C@@H]2C[C@@H](n3ccc(N)nc3=O)O[C@H]2CO)O[C@H]1n1cnc2c(N)ncnc21 (some centres not stated)	inactive	inactive	inactive	
Cc1cn([C@H]2C[C@H](OP(=O)(S)OC[C@H]3O[C@@H](n4ccc(N)nc4=O)C[C@@H]3OP(=O)(S)OC[C@H]3O[C@@H](n4cc(C)c(=O)[nH]c4=O)C[C@@H]3OP(=O)(S)OC[C@H]3O[C@@H](n4cnc5c(=O)[nH]c(N)nc54)C[C@@H]3OP(=O)(S)OC[C@H]3O[C@@H](n4cc(C)c(=O)[nH]c4=O)C[C@@H]3O)[C@@H](COP(=O)(S)O[C@H]3C[C@H](n4ccc(N)nc4=O)O[C@@H]3COP(=O)(S)O[C@H]3C[C@H](n4cc(C)c(=O)[nH]c4=O)O[C@@H]3COP(=O)(S)O[C@H]3C[C@H](n4cc(C)c(=O)[nH]c4=O)O[C@@H]3COP(=O)(S)O[C@H]3C[C@H](n4cnc5c(=O)[nH]c(N)nc54)O[C@@H]3COP(=O)(S)O[C@H]3C[C@H](n4ccc(N)nc4=O)O[C@@H]3COP(=O)(S)O[C@H]3C[C@H](n4cc(C)c(=O)[nH]c4=O)O[C@@H]3COP(=O)(S)O[C@H]3C[C@H](n4cnc5c(=O)[nH]c(N)nc54)O[C@@H]3COP(=O)(S)O[C@H]3C[C@H](n4cc(C)c(=O)[nH]c4=O)O[C@@H]3COP(=O)(S)O[C@H]3C[C@H](n4ccc(N)nc4=O)O[C@@H]3COP(=O)(S)O[C@H]3C[C@H](n4cc(C)c(=O)[nH]c4=O)O[C@@H]3COP(=O)(S)O[C@H]3C[C@H](n4cnc5c(N)ncnc54)O[C@@H]3COP(=O)(S)O[C@H]3C[C@H](n4cc(C)c(=O)[nH]c4=O)O[C@@H]3COP(=O)(S)O[C@@H]3C[C@@H](n4ccc(N)nc4=O)O[C@H]3CO)O2)c(=O)[nH]c1=O (some centres not stated)	Active			
Cc1cn([C@@H]2O[C@H](COP(=O)(S)O[C@H]3C[C@H](n4ccc(N)nc4=O)O[C@@H]3COP(=O)(S)O[C@H]3C[C@H](n4cc(C)c(=O)[nH]c4=O)O[C@@H]3COP(=O)(S)O[C@H]3C[C@H](n4ccc(N)nc4=O)O[C@@H]3COP(=O)(S)O[C@H]3C[C@H](n4cc(C)c(=O)[nH]c4=O)O[C@@H]3COP(=O)(S)O[C@H]3C[C@H](n4cc(C)c(=O)[nH]c4=O)O[C@@H]3COP(=O)(S)O[C@H]3C[C@H](n4cnc5c(=O)[nH]c(N)nc54)O[C@@H]3COP(=O)(S)O[C@H]3C[C@H](n4ccc(N)nc4=O)O[C@@H]3COP(=O)(S)O[C@H]3C[C@H](n4cnc5c(N)ncnc54)O[C@@H]3COP(=O)(S)O[C@H]3C[C@H](n4cnc5c(=O)[nH]c(N)nc54)O[C@@H]3COP(=O)(S)O[C@H]3C[C@H](n4cc(C)c(=O)[nH]c4=O)O[C@@H]3COP(=O)(S)O[C@H]3C[C@H](n4ccc(N)nc4=O)O[C@@H]3COP(=O)(S)O[C@H]3C[C@H](n4cc(C)c(=O)[nH]c4=O)O[C@@H]3COP(=O)(S)O[C@H]3C[C@H](n4cnc5c(N)ncnc54)O[C@@H]3COP(=O)(S)O[C@H]3C[C@H](n4cc(C)c(=O)[nH]c4=O)O[C@@H]3COP(=O)(S)O[C@@H]3C[C@@H](n4ccc(N)nc4=O)O[C@H]3CO)[C@@H](OP(=O)(S)OC[C@H]3O[C@@H](n4cnc5c(=O)[nH]c(N)nc54)C[C@@H]3OP(=O)(S)OC[C@H]3O[C@@H](n4cc(C)c(=O)[nH]c4=O)C[C@@H]3O)[C@H]2O)c(=O)[nH]c1=O (some centres not stated)	Active			inactive
CO[C@@H]1[C@H](OP(=O)(S)OC[C@H]2O[C@@H](n3ccc(N)nc3=O)C[C@@H]2OP(=O)(S)OC[C@H]2O[C@@H](n3cc(C)c(=O)[nH]c3=O)C[C@@H]2OP(=O)(S)OC[C@H]2O[C@@H](n3ccc(N)nc3=O)C[C@@H]2OP(=O)(S)OC[C@H]2O[C@@H](n3cc(C)c(=O)[nH]c3=O)C[C@@H]2OP(=O)(S)OC[C@H]2O[C@@H](n3cnc4c(=O)[nH]c(N)nc43)C[C@@H]2OP(=O)(S)OC[C@H]2O[C@@H](n3cc(C)c(=O)[nH]c3=O)C[C@@H]2O)[C@@H](COP(=O)(S)O[C@H]2[C@@H](OC)[C@H](n3ccc(=O)[nH]c3=O)O[C@@H]2COP(=O)(S)O[C@H]2C[C@H](n3cnc4c(=O)[nH]c(N)nc43)O[C@@H]2COP(=O)(S)O[C@H]2C[C@H](n3ccc(N)nc3=O)O[C@@H]2COP(=O)(S)O[C@H]2C[C@H](n3cnc4c(N)ncnc43)O[C@@H]2COP(=O)(S)O[C@H]2C[C@H](n3cnc4c(=O)[nH]c(N)nc43)O[C@@H]2COP(=O)(S)O[C@H]2C[C@H](n3cc(C)c(=O)[nH]c3=O)O[C@@H]2COP(=O)(S)O[C@H]2C[C@H](n3ccc(N)nc3=O)O[C@@H]2COP(=O)(S)O[C@H]2C[C@H](n3cc(C)c(=O)[nH]c3=O)O[C@@H]2COP(=O)(S)O[C@H]2C[C@H](n3cnc4c(N)ncnc43)O[C@@H]2COP(=O)(S)O[C@H]2C[C@H](n3cc(C)c(=O)[nH]c3=O)O[C@@H]2COP(=O)(S)O[C@@H]2C[C@@H](n3ccc(N)nc3=O)O[C@H]2CO)O[C@H]1n1ccc(=O)[nH]c1=O (some centres not stated)	Active			
